The source made the active and inactive calls. No cut-off for these calls is given here.
Assays:
Assay type in all cases: functional, organism-based
Acanthamoeba castellanii [1] = assay: Anti-amoebic activity against Acanthamoeba castellanii ATCC 30010 cyst assessed as reduction in cyst survival at 1 mM incubated for 24 to 72 hrs by crystal violet staining based assay; conditions: time 24-72 hrs
How it was run: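 Scraped PYG-grown cells, 1000 per well, exposed 24, 48 or 72 h at +25 °C. Medium-inhibitor solution then moved to new plates, topped with fresh medium, and held 5 days at +25 °C to allow excystation. Methanol fix, 0.1% crystal violet, 10% acetic acid, A590. Unpaired t-test vs control at 72 h.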

Acanthamoeba castellanii [2] = assay: Anti-amoebic activity against Acanthamoeba castellanii ATCC 30010 trophozoites assessed as reduction in amoebic growth at 100 uM incubated for 24 to 72 hrs by crystal violet staining based assay; conditions: time 24-72 hrs
How it was run: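 Trophozoites scraped from steady-state PYG culture, 1000 cells per well in inhibitor-containing PYG, +25 °C, separate plates read at 24, 48, 72 h. Methanol fix, 0.1% crystal violet, 10% acetic acid elution, A590. Two experiments, ≥3 wells each. Unpaired t-test vs drug-free control at 72 h.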

Acanthamoeba castellanii [3] = assay: Anti-amoebic activity against Acanthamoeba castellanii ATCC 30010 cyst assessed as inhibition of excystation at 100 uM incubated for 72 hrs by crystal violet staining based assay
How it was run: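 Axenic culture in PYG medium at +25 °C, grown past peak density to induce encystment; 1000 cysts per well added to inhibitor diluted in PYG, incubated 72 h at +25 °C. Methanol fix, 0.1% crystal violet stain (remaining cysts washed off), dissolve in 10% acetic acid, absorbance 590 nm. Unpaired t-test vs drug-free control; 6 replicates.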

Acanthamoeba castellanii [4] = assay: Anti-amoebic activity against Acanthamoeba castellanii ATCC 30010 trophozoites assessed as reduction in amoebic growth at 15.6 uM incubated for 24 to 72 hrs by crystal violet staining based assay; conditions: time 24-72 hrs
How it was run: (§1)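 Trophozoites scraped from an axenic PYG culture at +25 °C were plated at 1000 cells per well with an inhibitor dilution series in PYG medium, with a separate plate for each time point (24, 48, 72 h). Cells were fixed with methanol, stained with 0.1% crystal violet, dissolved in 10% acetic acid and read at 590 nm. Two experiments, 6–15 wells per concentration; unpaired t-test versus control at 72 h.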

Acanthamoeba castellanii [5] = assay: Anti-amoebic activity against Acanthamoeba castellanii ATCC 30010 cyst assessed as inhibition of excystation at >= 62.5 uM incubated for 72 hrs by crystal violet staining based assay
Acanthamoeba castellanii [6] = assay: Anti-amoebic activity against Acanthamoeba castellanii ATCC 30010 cyst assessed as reduction in cyst survival at 7.81 to 250 uM incubated for 24 to 72 hrs by crystal violet staining based assay; conditions: dose 7.81-250 µM, time 24-72 hrs
How it was run: (§2)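 Cyst survival: after 24, 48 or 72 h of inhibitor exposure of 1000 cells per well in PYG, the medium-inhibitor solution was moved to a new plate and topped up with fresh medium. It was then incubated 5 days at +25 °C so cysts could excyst. Wells were fixed with methanol, stained with 0.1% crystal violet, eluted with 10% acetic acid and read at 590 nm. Unpaired t-test versus control at 72 h.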

Acanthamoeba castellanii [7] = assay: Anti-amoebic activity against Acanthamoeba castellanii ATCC 30010 cyst assessed as reduction in cyst survival at >= 500 uM incubated for 24 to 72 hrs by crystal violet staining based assay; conditions: time 24-72 hrs; how it was run: as §2
Acanthamoeba castellanii [8] = assay: Anti-amoebic activity against Acanthamoeba castellanii ATCC 30010 cyst assessed as inhibition of excystation at 188 nM incubated for 72 hrs by crystal violet staining based assay
Acanthamoeba castellanii [9] = assay: Anti-amoebic activity against Acanthamoeba castellanii ATCC 30010 cyst assessed as reduction in cyst survival at 9.38 uM incubated for 24 to 72 hrs by crystal violet staining based assay; conditions: time 24-72 hrs; how it was run: as §2
Acanthamoeba castellanii [10] = assay: Anti-amoebic activity against Acanthamoeba castellanii ATCC 30010 trophozoites assessed as reduction in amoebic growth at 938 nM incubated for 24 to 72 hrs by crystal violet staining based assay; conditions: time 24-72 hrs; how it was run: as §1
Acanthamoeba castellanii [11] = assay: Anti-amoebic activity against Acanthamoeba castellanii ATCC 30010 cyst assessed as inhibition of excystation at 10 uM incubated for 72 hrs by crystal violet staining based assay
Acanthamoeba castellanii [12] = assay: Anti-amoebic activity against Acanthamoeba castellanii ATCC 30010 trophozoites assessed as reduction in amoebic growth at 100 nM incubated for 24 to 72 hrs by crystal violet staining based assay; conditions: time 24-72 hrs; how it was run: as §1
Acanthamoeba castellanii [13] = assay: Anti-amoebic activity against Acanthamoeba castellanii ATCC 30010 cyst assessed as reduction in cyst survival at […] incubated for 24 to 72 hrs by crystal violet staining based assay; conditions: time 24-72 hrs; how it was run: as §2
Acanthamoeba castellanii [14] = assay: Anti-amoebic activity against Acanthamoeba castellanii ATCC 30010 trophozoites assessed as reduction in amoebic growth at 1 to 100 uM incubated for 24 to 72 hrs by crystal violet staining based assay; conditions: dose 1-100 µM, time 24-72 hrs; how it was run: as §1
Acanthamoeba castellanii [15] = assay: Anti-amoebic activity against Acanthamoeba castellanii ATCC 30010 trophozoites assessed as reduction in amoebic growth at 1 to 100 nM incubated for 24 to 72 hrs by crystal violet staining based assay; conditions: dose 1-100 nM, time 24-72 hrs; how it was run: as §1
Acanthamoeba castellanii [16] = assay: Anti-amoebic activity against Acanthamoeba castellanii ATCC 30010 cyst assessed as inhibition of excystation at >= 10 uM incubated for 72 hrs by crystal violet staining based assay

In the case of CC(=O)Nc1nnc(S(N)(=O)=O)s1, the Activity (Acanthamoeba castellanii [1]) is reported as “Active”, the Activity (Acanthamoeba castellanii [2]) is reported as “Active” and the Activity (Acanthamoeba castellanii [3]) is reported as “Active”.

NN1CCN(NC(=S)S)CC1 was tested, and the Activity (Acanthamoeba castellanii [4]) was “Active”, the Activity (Acanthamoeba castellanii [5]) was “Active” and the Activity (Acanthamoeba castellanii [6]) was “inactive”. The Activity (Acanthamoeba castellanii [7]) was “Active”.

In the case of CCOc1ccc2nc(S(N)(=O)=O)sc2c1, the Activity (Acanthamoeba castellanii [8]) is reported as “Active”, the Activity (Acanthamoeba castellanii [9]) is reported as “Active” and the Activity (Acanthamoeba castellanii [10]) is reported as “Active”.

CCN[C@H]1C[C@H](C)S(=O)(=O)c2sc(S(N)(=O)=O)cc21 was tested, and the Activity (Acanthamoeba castellanii [11]) was “Active”, the Activity (Acanthamoeba castellanii [12]) was “Active” and the Activity (Acanthamoeba castellanii [13]) was “Active”.

For CCN[C@H]1CN(CCCOC)S(=O)(=O)c2sc(S(N)(=O)=O)cc21, the Activity (Acanthamoeba castellanii [14]) was “inactive”, the Activity (Acanthamoeba castellanii [15]) was “inactive” and the Activity (Acanthamoeba castellanii [16]) was “Active”.
